The source of these data is article PMC2645920 (Journal of the American Chemical Society, 2008).

What is called Kd is the equilibrium constant for the complex coming apart.

One series can be described thus: Dynamic light scattering. The series is classed as physicochemical. The settings on record: 750 μM in 1X PBS. An outline of the steps:
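Test compound dissolved in 1X PBS (pH 7.2), pre-filtered, and read at 22 °C with a 25 mW, 750 nm laser and a 90° detector. Detergent runs added 0.01% Triton-X 100. Each sample got ten repeat measurements, filtered on sum of squares and baseline error. Hr was derived by regularization from the autocorrelation decay. Intensity (kcps) is the mean of three or more measurements, compared with buffer.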

Series [1] concerns (CUG)109 RNA – MBNL1 protein interaction. Nature of the series: Enzyme Fragment Complementation. The series is classed as biochemical. The settings on record: EFC assay, immobilized (CUG)109 RNA, PL-MBNL1.
Series [2] has as its target HIV-1 frameshift stimulatory sequence (FSS) RNA hairpin (Seq. F). Nature of the series: Fluorescence titration. The series is classed as binding. The settings on record: FT.
Series [3] deals with 5′-FAM-CCG-(CUG)10-CGG-3′ RNA (Seq. A). Nature of the series: Fluorescence titration. The format is binding. The settings on record: FT.

With `Nc1c(/N=N/c2ccc(-c3ccc(/N=N/c4cc(S(=O)(=O)O)c5ccccc5c4N)cc3)cc2)cc(S(=O)(=O)O)c2ccccc12` [Congo Red], in the series “Dynamic light scattering” (pH 7.2), the “Hr (hydrodynamic radius)” value is listed as 69.25 nm and the Intensity was determined as 242±10 kcps. Besides, in “Dynamic light scattering” (pH 7.2 + Triton-X 100 (0.01%)), the “Hr (hydrodynamic radius)” value is on record as 40.72 nm and the Intensity turned out to be 190±24 kcps.

Consider (Quin-Cys-Pro-Phe)2 [Compound 5-5], for which the “Inhibitory effect on (CUG)n – MBNL1 interaction” value in series [1] was “do not show any inhibitory effect”. The Kd in series [2] is 350 ± 110 nM; in series [3], over 40000 nM.
